The list is not random: actives were taken first. Their share in the collection is about 4.1%.
KCC2 mod: KCC2 cotransporter modulators, thallium flux, primary screen, cell-based, HEK293 KCC2, FluoZin-2 fluorescence, MLSMR; Solute carrier family 12 member 5 (Homo sapiens), Q9H2X9; KCC2 cells, thallium flux FluoZin-2 fluorescence; B-score of Tl+ flux slope (higher = more flux/activation; lower = inhibition) at 10 µM; actives 2.2% (n = 190,000); AID 1456, 2008;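 active = thallium flux slope and its plate-corrected score both differing from the plate sample mean at a set confidence after two filtering rounds, in either direction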;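 also: slope of fluorescence scaled to starting intensity during 10 to 20 s after thallium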
hERG protect: hERG rescue from dofetilide block, primary screen, cell-based, CHO-hERG, FluxOR thallium flux, dofetilide IC70; dofetilide IC70 present; actives 0.51% (n = 310,000); AID 1511, 2009; Voltage-gated inwardly rectifying potassium channel KCNH2 (Homo sapiens), Q12809; activation (rescue from dofetilide block), less the hit threshold, % at 10 µM;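 active = activation above the mean of controls blocked by dofetilide plus 5 SD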;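 also: thallium influx through hERG after potassium depolarization seen as dye fluorescence rise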
KCNK9 inh: KCNK9 potassium channel inhibitors, primary screen, HEK293 cells, thallium flux; FluxOR thallium flux fluorescence; active compounds read low; actives 1.2% (n = 310,000); Potassium channel subfamily K member 9 (Homo sapiens), Q9NPC2; B-score at 10 µM;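 active = ratio B-score over 3 SD below the library mean, with starting fluorescence within 5 SD of its mean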;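 also: negative B-score means less thallium flux so channel inhibition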
KCNQ1 act: potentiators or activators of KCNQ1 channel, primary screen, cell-based, thallium flux, high-throughput; CHO-K1 KCNQ1, thallium flux FluxOR fluorescence; active compounds read high; B-score at 10 µM; actives 0.35% (n = 310,000); Potassium voltage-gated channel subfamily KQT member 1 (Homo sapiens), P51787; AID 2648, 2010;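 active = fluorescence ratio B-score, a plate-corrected score, at least three library SD, with initial intensity B-score within 5 SD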
Target sequence (P51787 whole entry, looked up): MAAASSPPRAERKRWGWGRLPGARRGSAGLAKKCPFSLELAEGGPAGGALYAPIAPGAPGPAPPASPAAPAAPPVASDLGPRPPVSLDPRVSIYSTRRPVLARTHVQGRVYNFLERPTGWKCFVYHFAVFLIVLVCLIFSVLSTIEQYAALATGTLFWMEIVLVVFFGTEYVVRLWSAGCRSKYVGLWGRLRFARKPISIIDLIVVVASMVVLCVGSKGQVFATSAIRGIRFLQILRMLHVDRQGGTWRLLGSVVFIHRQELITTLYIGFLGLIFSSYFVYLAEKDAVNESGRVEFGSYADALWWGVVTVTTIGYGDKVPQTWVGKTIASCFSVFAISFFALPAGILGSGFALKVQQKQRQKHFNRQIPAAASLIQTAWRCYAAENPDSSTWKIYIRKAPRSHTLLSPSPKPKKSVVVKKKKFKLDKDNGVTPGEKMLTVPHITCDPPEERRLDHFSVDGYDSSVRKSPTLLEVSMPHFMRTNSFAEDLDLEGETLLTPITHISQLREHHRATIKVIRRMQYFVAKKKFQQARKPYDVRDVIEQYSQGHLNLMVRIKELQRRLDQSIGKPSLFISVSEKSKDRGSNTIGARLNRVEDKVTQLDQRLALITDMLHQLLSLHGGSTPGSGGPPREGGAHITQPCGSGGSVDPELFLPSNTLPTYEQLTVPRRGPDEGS
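System: CHO-K1 cells stably expressing KCNQ1 / Medium: assay buffer for compound exposure, DMSO matched across wells / Reagent: thallium- and potassium-containing depolarizing buffer / Compound: one concentration, matched DMSO / Incubation: 20 min compound pretreatment at room temperature / Measured by: kinetic FluxOR fluorescence, 10 s baseline plus 110 s post-stimulus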
KCNQ1 inh: inhibitors of human KCNQ1 channel, primary screen, cell-based, thallium flux, high-throughput | Potassium voltage-gated channel subfamily KQT member 1 (Homo sapiens), P51787 | CHO-K1 KCNQ1, FluxOR thallium flux fluorescence; active compounds read high | B-score at 10 µM | actives 1.3% (n = 310,000) | AID 2642, 2010;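 active = compounds whose thallium flux B-score, printed positive for inhibition, exceeds three library SD while starting fluorescence stays within three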;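 also: channel opened by potassium depolarization with thallium stimulus after 20 min compound exposure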
KCNK3 block: human KCNK3 channel inhibitors, primary screen, CHO cells, FluxOR thallium flux, B-score; B-score at 10 µM; Potassium channel subfamily K member 3 (Homo sapiens), O14649; actives 0.84% (n = 340,000); FluxOR fluorescence; active compounds read low;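 active = B-score under library mean minus 4 SD, starting fluorescence ratio at most library mean plus 5 SD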;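 also: more negative B-score means stronger inhibition of thallium flux through KCNK3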
Numbers without * were called inactive; i = inactive; . = no result shown.

SMILES | KCC2 mod | hERG protect | KCNK9 inh | KCNQ1 act | KCNQ1 inh | KCNK3 block
Cc1cc(C(=O)NNC2CC(=O)N(c3ccc4ccccc4c3)C2=O)c(C)o1 (centres undefined) | -0.51 | 5.0* | i | i | i | i
CC1(C(=O)N2CCN(Cc3ccccc3Cl)CC2)CC1(Cl)Cl (centres undefined) | . | -14 | i | i | i | i
Cc1ccc(CNC(=O)c2sccc2-n2cccc2)cc1 | 6.9* | -4 | i | i | i | i
COc1ccc(C(=O)NNC(=S)NC(=O)c2ccc(Cl)cc2)cc1 | . | -9 | i | i | i | i
Cn1ccnc1Sc1cc(NCCCO)c([N+](=O)[O-])c2nonc12 | -0.41 | -31 | i | i | 6* | i
C=CCNc1nc(Nc2ccc([N+](=O)[O-])cc2)nc(N2CCCC2)n1 | -1.2 | -20 | i | i | 8* | i
COc1ccc(N2CCN(C(=O)C3(S(=O)(=O)c4ccc(C)cc4)CC3)CC2)cc1 | . | -3 | i | i | i | i
Cc1cccc(C(=O)OCC(=O)N(C)CC(=O)Nc2ccc(Cl)c(C(F)(F)F)c2)c1 | . | . | . | . | . | i
C=CCn1c(=NC(=O)C2COc3ccccc3O2)sc2cccc(OC)c21 (centres undefined) | -2.9 | -13 | -7.4* | i | i | i
CCOc1ccc(-n2c(=S)sc3c(=O)n(-c4ccccc4)c(SC)nc32)cc1 | . | -3 | i | 8* | i | i
COc1ccccc1N(C(=O)c1snc(C(N)=O)c1N)C(C(=O)NC1CCCC1)c1ccco1 (centres undefined) | -0.46 | -11 | i | i | 6* | i
COc1ccc(OCC(=O)NNC(=O)c2ccccc2OCc2c(C)noc2C)cc1 | . | -15 | -7.5* | i | i | i
CCOc1ccc(/C=C2/SC(=O)NC2=S)cc1 | 69* | 37* | i | 112* | i | i
O=C(CCS(=O)(=O)Cc1ccccc1F)N1CCc2ccccc2C1 | . | -3 | i | i | i | i
COC(=O)CCN(C(=O)C12CC3CC(CC(C3)C1)C2)c1ccccn1 | . | -3 | i | i | i | i
CCc1ccc(-c2cc(C)no2)cc1S(=O)(=O)N1CCN(c2ccccc2)CC1 | . | -11 | i | i | 6* | i
Cc1ccc(CN2C(=O)c3ccccc3Sc3ccc(C(=O)NCCN4CCOCC4)cc32)cc1 | . | -13 | i | i | i | i
CN1CCN(CCCN2c3ccccc3Sc3ccc(C(F)(F)F)cc32)CC1 | 0.29 | -23 | i | i | 6* | i
Cc1ccc(S(=O)(=O)N2CCC3CC2c2cc(Cl)ccc23)cc1 (centres undefined) | . | . | . | . | . | i
CCCC(=O)Nc1ccc(Cl)c(-c2nc3ncccc3o2)c1 | . | -9 | -8* | i | i | i
CC(c1nnnn1C(C)(C)C)N(Cc1cccnc1)Cc1ccccc1Cl (centres undefined) | 0.56 | -8 | i | i | i | i
O=C(Nc1ccc(OCC(=O)N2CCOCC2)cc1)c1ccccc1F | . | -5 | i | i | i | i
CCC1C(=O)CC(c2ccc([N+](=O)[O-])cc2)NC1c1ccc([N+](=O)[O-])cc1 (centres undefined) | 0.038 | -15 | i | i | 8* | i
COC(=O)c1cnc(NNS(=O)(=O)c2ccc(Cl)cc2)nc1C(F)(F)F | 0.34 | -4 | i | i | i | i
O=C(NC(=S)N1CCc2ccccc21)c1ccccc1Br | 60* | 52* | i | 45* | i | i
Cc1sc2ncnc(NCC(O)c3ccc([N+](=O)[O-])cc3)c2c1C (centres undefined) | . | -15 | i | i | 9* | i
Cc1ccccc1OCC(=O)Nc1cccc(C(=O)O)c1 | 0.048 | 5.5* | i | i | i | i

Assay outcomes as filed in PubChem.
